Measurements: ChEMBL document CHEMBL1154234, “Cytotoxic constituents of Soymida febrifuga from Myanmar” (J Nat Prod, 2009)

Tests used:
Format in all cases: functional, cell-based
A549 = test: Cytotoxicity against human A549 cells after 72 hrs by MTT assay; conditions: A549, 72 h
In short: (§1)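 Cells grown in MEMR with 10% FBS, 0.1% NaHCO3 and 1% antibiotic antimycotic; seeded 2 × 10^3/well and left 24 h at 37 °C, 5% CO2 to attach. Graded concentrations then added in medium for 72 h; MTT (0.5 mg/mL) for 2 h, formazan taken up in DMSO, absorbance at 550 nm. IC50 from means of three wells.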

[1] = Cytotoxicity against mouse Colon 26-L5 cells after 72 hrs by MTT assay
In short: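 Murine colon 26-L5 cells kept in RPMI 1640 with 10% FBS, 0.1% NaHCO3, 1% antibiotic antimycotic. Plated at 2 × 10^3/well, 24 h attachment at 37 °C, 5% CO2, then varying concentrations for 72 h. Read-out: MTT (0.5 mg/mL) 2 h, DMSO extraction, 550 nm; IC50 from means of three wells.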

HeLa = test: Cytotoxicity against human HeLa cells after 72 hrs by MTT assay; in short: as §1
PANC-1 = test: Cytotoxicity against human PANC1 cells in nutrient-deprived condition after 24 hrs by WST8 assay
In short: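 PANC-1 seeded 2 × 10^4/well in DMEM, 24 h at 37 °C, 5% CO2; washed with PBS and switched to nutrient-deprived medium (or DMEM) with serial dilutions for 24 h. After PBS wash, DMEM with 10% WST-8 added for 3 h, absorbance at 450 nm. Viability vs blank and untreated control from three wells; PC50 reported.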

[2] = Cytotoxicity against mouse B16-BL6 cells after 72 hrs by MTT assay; conditions: B16-BL6, 72 h; in short: as §1
HT-1080 = test: Cytotoxicity against human HT1080 cells after 72 hrs by MTT assay; conditions: HT-1080, 72 h; in short: as §1

## Cc1c(O)ccc2c1O[C@@H](c1ccc(O)cc1)CC2
A549
  IC50: 39.7 µM
[1]
  IC50: 40.2 µM
HeLa
  IC50: 89.2 µM
PANC-1
  PC50: 85.8 µM
[2]
  IC50: 98.9 µM
HT-1080
  IC50: 24.1 µM

## COc1ccc(C(=O)CCc2c(OC)cc(O)cc2OC)cc1
A549
  IC50: > 100 µM
[1]
  IC50: 68.1 µM
HeLa
  IC50: > 100 µM
PANC-1
  PC50: 85.7 µM
[2]
  IC50: 70.1 µM
HT-1080
  IC50: > 100 µM

## COc1cc(O)cc2c1OC[C@H](Cc1ccc(O)cc1)C2
A549
  IC50: > 100 µM
[1]
  IC50: 49.5 µM
HeLa
  IC50: 65.6 µM
PANC-1
  PC50: >100 µM
[2]
  IC50: > 100 µM
HT-1080
  IC50: 70.2 µM

## COc1cc2c(cc1O)C[C@@H](Cc1ccc(O)cc1)CO2
A549
  IC50: 19.1 µM
[1]
  IC50: 22.2 µM
HeLa
  IC50: 37.8 µM
PANC-1
  PC50: 63 µM
[2]
  IC50: 75.4 µM
HT-1080
  IC50: 17.5 µM

## COc1ccc(C[C@@H]2COc3cc(O)cc(O)c3C2=O)cc1
A549
  IC50: > 100 µM
[1]
  IC50: 30.6 µM
HeLa
  IC50: > 100 µM
PANC-1; Homo sapiens, PANC-1, 24 h
  PC50: > 100 µM
[2]
  IC50: 64.3 µM
HT-1080
  IC50: > 100 µM

## COc1cc2cc(Cc3ccc(O)cc3)c(=O)oc2cc1O
A549
  IC50: 88.1 µM
[1]
  IC50: 61.8 µM
HeLa
  IC50: 69.5 µM
PANC-1
  PC50: 86.7 µM
[2]
  IC50: > 100 µM
HT-1080
  IC50: 40.3 µM

## Oc1ccc(C[C@H]2COc3cc(O)ccc3C2)cc1
A549
  IC50: > 100 µM
[1]
  IC50: 44.5 µM
HeLa
  IC50: > 100 µM
PANC-1
  PC50: 79 µM
[2]
  IC50: > 100 µM
HT-1080
  IC50: 79.6 µM

## COc1c(O)cc2c(c1O)C(=O)[C@H](Cc1ccc(O)cc1)CO2
A549
  IC50: > 100 µM
[1]
  IC50: 89.5 µM
HeLa
  IC50: > 100 µM
PANC-1
  PC50: >100 µM
[2]
  IC50: > 100 µM
HT-1080
  IC50: 96.2 µM

## O=C1c2c(O)cc(O)cc2OC[C@H]1Cc1ccc(O)cc1
A549
  IC50: > 100 µM
[1]
  IC50: 57.8 µM
HeLa
  IC50: > 100 µM
PANC-1
  PC50: >100 µM
[2]
  IC50: > 100 µM
HT-1080
  IC50: > 100 µM

## O=C1c2ccc(O)cc2OC[C@H]1Cc1ccc(O)cc1
A549
  IC50: > 100 µM
[1]
  IC50: 69.3 µM
HeLa
  IC50: > 100 µM
PANC-1
  PC50: >100 µM
[2]
  IC50: 99.6 µM
HT-1080
  IC50: > 100 µM

## COc1cc(O)c(C)c2c1CC[C@H](c1ccc(O)cc1)O2
A549
  IC50: 35.5 µM
[1]
  IC50: 59.1 µM
HeLa
  IC50: 74 µM
PANC-1
  PC50: 70.1 µM
[2]
  IC50: 89.1 µM
HT-1080
  IC50: 37 µM

## COc1ccc2c(c1)O[C@H](c1ccc(O)cc1)CC2
A549
  IC50: > 100 µM
[1]
  IC50: 52.8 µM
HeLa
  IC50: > 100 µM
PANC-1
  PC50: 74 µM
[2]
  IC50: 40.8 µM
HT-1080
  IC50: > 100 µM

## COc1ccc(CCC(=O)c2ccc(O)cc2)c(O)c1
A549
  IC50: 12 µM
[1]
  IC50: 81.4 µM
HeLa
  IC50: 46.1 µM
PANC-1
  PC50: >100 µM
[2]
  IC50: 57.8 µM
HT-1080
  IC50: > 100 µM

## O=C(/C=C/c1ccccc1O)c1ccc(O)cc1O
A549
  IC50: 89.9 µM
[1]
  IC50: 28.9 µM
HeLa
  IC50: 89.1 µM
PANC-1
  PC50: >100 µM
[2]
  IC50: > 100 µM
HT-1080
  IC50: 40.4 µM

## O=C(CCc1ccc(O)cc1O)c1ccc(O)cc1
A549
  IC50: > 100 µM
[1]
  IC50: > 100 µM
HeLa
  IC50: > 100 µM
PANC-1
  PC50: >100 µM
[2]
  IC50: > 100 µM
HT-1080
  IC50: > 100 µM

## COc1cc(O)ccc1C(=O)/C=C/c1ccc(O)cc1
A549
  IC50: 66.5 µM
[1]
  IC50: 14.1 µM
HeLa
  IC50: 33.3 µM
PANC-1
  PC50: >100 µM
[2]
  IC50: 49.9 µM
HT-1080
  IC50: 26.7 µM

## COc1ccc(CCC(=O)c2ccc(O)cc2)c(OC)c1
A549
  IC50: 89.5 µM
[1]
  IC50: 32.2 µM
HeLa
  IC50: > 100 µM
PANC-1
  PC50: 83.2 µM
[2]
  IC50: 55.5 µM
HT-1080
  IC50: > 100 µM

## COc1cc(O)cc(OC)c1CCC(=O)c1ccc(O)cc1
A549
  IC50: 42.9 µM
[1]
  IC50: 40.2 µM
HeLa
  IC50: 49 µM
PANC-1
  PC50: 69.7 µM
[2]
  IC50: 84.4 µM
HT-1080
  IC50: 67.2 µM

## COc1cc(O)cc(/C=C/c2ccc(O)cc2)c1
A549
  IC50: 91.8 µM
[1]
  IC50: 35.8 µM
HeLa
  IC50: 48.4 µM
PANC-1
  PC50: 71.4 µM
[2]
  IC50: > 100 µM
HT-1080
  IC50: 89.1 µM

## O=C(/C=C/c1ccccc1)c1ccc(O)cc1O [2',4'-DIHYDROXYCHALCONE]
A549
  IC50: 23.2 µM
[1]
  IC50: 4.71 µM
HeLa
  IC50: 24.4 µM
PANC-1
  PC50: 19 µM
[2]
  IC50: > 100 µM
HT-1080
  IC50: 17 µM

## COc1cccc2c1C(=O)c1c(O)c3c(c(O)c1C2=O)C[C@@](O)(C(=O)CO)C[C@@H]3O[C@H]1C[C@H](N)[C@H](O)[C@H](C)O1 [DOXORUBICIN]
A549
  IC50: 0.84 µM
[1]
  IC50: 3.12 µM
[2]
  IC50: 3.07 µM
HT-1080
  IC50: 0.41 µM

## O=c1[nH]cc(F)c(=O)[nH]1 [FLUOROURACIL]
A549
  IC50: 5.91 µM
[1]
  IC50: 0.41 µM
HeLa
  IC50: 0.44 µM
[2]
  IC50: 7.39 µM
HT-1080
  IC50: 8.58 µM

## COc1cc(C(O)C(O)CO)ccc1O (centres undefined) [GUAIACYL GLYCEROL]
A549
  IC50: > 100 µM
[1]
  IC50: 96.9 µM
HeLa
  IC50: > 100 µM
PANC-1
  PC50: >100 µM
[2]
  IC50: > 100 µM
HT-1080
  IC50: > 100 µM

## O=C(O)c1ccc(O)cc1 [PARABEN]
A549
  IC50: > 100 µM
[1]
  IC50: 33.3 µM
HeLa
  IC50: 36.2 µM
PANC-1
  PC50: >100 µM
[2]
  IC50: 63.3 µM
HT-1080
  IC50: > 100 µM

## O=C1C[C@@H](c2ccccc2)Oc2cc(O)cc(O)c21 [PINOCEMBRIN]
A549
  IC50: > 100 µM
[1]
  IC50: 71 µM
HeLa
  IC50: > 100 µM
PANC-1
  PC50: 72.9 µM
[2]
  IC50: > 100 µM
HT-1080
  IC50: 72.8 µM

## COc1cc(/C=C/c2ccc(O)cc2)cc(OC)c1 [PTEROSTILBENE]
A549
  IC50: 71.7 µM
[1]
  IC50: 2.96 µM
HeLa
  IC50: 9.43 µM
PANC-1
  PC50: 44.4 µM
[2]
  IC50: 15.9 µM
HT-1080
  IC50: 93.4 µM

## Oc1ccc([C@H]2CCc3ccc(O)cc3O2)cc1 [TUPICHINOL C]
A549
  IC50: 94 µM
[1]
  IC50: 43.9 µM
HeLa
  IC50: 93.4 µM
PANC-1
  PC50: >100 µM
[2]
  IC50: > 100 µM
HT-1080
  IC50: 50.1 µM
